Reference: ChEMBL document CHEMBL4177578, “Synthesis, pharmacological activities and molecular docking studies of pyrazolyltriazoles as anti-bacterial and anti-inflammatory agents” (Bioorg Med Chem, 2017)
Converted amounts (≈) assume the structure as drawn. The source made the active and inactive calls. No cut-off for these calls is given here.

test system: U-937; assay: Anti-inflammatory activity in human U937 cells assessed as inhibition of LPS-induced TNFalpha production at 10 uM pre-incubated for 1 hr before LPS stimulation for 24 hrs by ELISA method; format: functional; details: not given
Method in brief: (§1)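 Human U937 cells grown in RPMI1640 with 10% FBS at 37 °C, 5% CO2. Differentiated with PMA 30 ng/ml for 24 h. Test compounds added for 1 h, then LPS 1 µg/ml for 24 h. TNF-α and IL-6 in supernatant measured by ELISA. Three independent experiments.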

Compared with `OCc1cn(Cc2cn(-c3ccccc3)nc2-c2ccc(Cl)cc2)nn1`, `COc1ccc(-c2nn(-c3ccccc3)cc2Cn2cc(CO)nn2)cc1` is higher in inhibition at 10 µM: 19.2% for the first, 40.9% for the second.

Compared with `OCc1cn(Cc2cn(-c3ccccc3)nc2-c2ccccc2)nn1`, `Cc1ccc(-n2cc(Cn3cc(CO)nn3)c(-c3ccccc3)n2)cc1C` is higher in inhibition at 10 µM: 15.7% for the first, 41.7% for the second.

`COc1ccc(-c2nn(-c3ccccc3)cc2CO)cc1` gave an inhibition at 10 µM of 22.9%.

test system: Micrococcus luteus; assay: Antimicrobial activity against Micrococcus luteus at 1 mg/ml incubated for 20 to 30 mins followed by incubation for 24 hrs at 37 degC by agar plate method; format: functional; details: read-out: DIZ
Method in brief: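 Agar well diffusion on nutrient agar. Plates swabbed with 60 µL inoculum; 8 mm wells loaded with 100 µL of compound at 1.0 mg/mL. Held 20–30 min at 4 °C for diffusion, then 24 h at 37 °C. Inhibition zone diameter read in mm. Triplicate.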

Work on `COc1ccc(-c2nn(-c3ccccc3)cc2Cn2cc(CO)nn2)cc1` yielded a zone of inhibition at 1000 µg/mL of 26 mm.

test system: Salmonella typhi; assay: Antimicrobial activity against Salmonella typhi at 1 mg/ml incubated for 20 to 30 mins followed by incubation for 24 hrs at 37 degC by agar plate method; format: functional, Salmonella enterica subsp. enterica serovar Typhi; details: Salmonella enterica; read-out: DIZ
Method in brief: (§2)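 Agar well diffusion on nutrient agar. Plates swabbed with 60 µL inoculum, 8 mm wells loaded with 100 µL sample at 1.0 mg/mL, streptomycin standard and control in separate wells. Plates held 20–30 min at 4 °C for diffusion, then 24 h at 37 °C. Zone diameter read in mm; triplicate.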

Compared with `COc1ccc(-c2nn(-c3ccccc3)cc2Cn2cc(CO)nn2)cc1`, `Cc1ccc(-n2cc(Cn3cc(CO)nn3)c(-c3ccccc3)n2)cc1C` is lower in zone of inhibition at 1000 µg/mL: 16 mm for the first, 15.5 mm for the second.

test system: Salmonella paratyphi; assay: Antimicrobial activity against Salmonella paratyphi at 1 mg/ml incubated for 20 to 30 mins followed by incubation for 24 hrs at 37 degC by agar plate method; format: functional, Salmonella enterica subsp. enterica serovar Paratyphi A; details: Salmonella enterica; read-out: DIZ; method in brief: as §2

Compared with `OCc1cn(Cc2cn(-c3ccccc3)nc2-c2ccc(Cl)cc2)nn1`, `COc1ccc(-c2nn(-c3ccccc3)cc2Cn2cc(CO)nn2)cc1` is higher in zone of inhibition at 1000 µg/mL: 15 mm for the first, 19 mm for the second.

Compared with `OCc1cn(Cc2cn(-c3ccccc3)nc2-c2ccccc2)nn1`, `COc1ccc(-c2nn(-c3ccccc3)cc2CO)cc1` is lower in zone of inhibition at 1000 µg/mL: 12.5 mm for the first, 11.5 mm for the second.

test system: Micrococcus luteus; assay: Antimicrobial activity against Micrococcus luteus incubated for 12 to 16 hrs by tube dilution method; format: functional; details: not given
Method in brief: (§3)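 Tube dilution, serial from 500 to 1.9 µg/mL, plus drug-free control tube. Each tube inoculated with 1 mL culture at OD 0.2, incubated 37 °C for 12–16 h. MIC is the lowest concentration with no growth by turbidity. MBC is found by plating each tube on nutrient agar: the lowest concentration at which all cells are killed.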

Work on `COc1ccc(-c2nn(-c3ccccc3)cc2Cn2cc(CO)nn2)cc1` yielded an MIC of 125 µg/mL (≈ 346 µM).

test system: Micrococcus luteus; assay: Antimicrobial activity against Micrococcus luteus incubated for 12 to 16 hrs followed by plating in nutrient agar by tube dilution method; format: functional; details: not given; method in brief: as §3

In the case of `COc1ccc(-c2nn(-c3ccccc3)cc2Cn2cc(CO)nn2)cc1`, the MBC is reported as 125 µg/mL (≈ 346 µM).

test system: Salmonella typhi; assay: Antimicrobial activity against Salmonella typhi incubated for 12 to 16 hrs by tube dilution method; format: functional, Salmonella enterica subsp. enterica serovar Typhi; details: Salmonella enterica
Method in brief: (§4)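 Broth tube dilution, two-fold serial dilutions from 500 to 1.9 µg/mL plus a drug-free control tube. Each tube inoculated with 1 mL culture at OD 0.2 (~McFarland standard), 37 °C for 12-16 h. Turbidity compared with the control tube. MIC is the lowest concentration giving complete growth inhibition.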

Molecule `COc1ccc(-c2nn(-c3ccccc3)cc2Cn2cc(CO)nn2)cc1` has an MIC of 62.5 µg/mL (≈ 173 µM).

test system: Salmonella typhi; assay: Antimicrobial activity against Salmonella typhi incubated for 12 to 16 hrs followed by plating in nutrient agar by tube dilution method; format: functional, Salmonella enterica subsp. enterica serovar Typhi; details: Salmonella enterica
Method in brief: (§5)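 After 12-16 h at 37 °C in tube dilution (500 to 1.9 µg/mL; 1 mL inoculum at OD 0.2), the culture from each tube was plated on nutrient agar. MBC is the concentration at which cells are completely killed.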

With `COc1ccc(-c2nn(-c3ccccc3)cc2Cn2cc(CO)nn2)cc1` the MBC was 125 µg/mL (≈ 346 µM).

test system: Salmonella paratyphi; assay: Antimicrobial activity against Salmonella paratyphi incubated for 12 to 16 hrs by tube dilution method; format: functional, Salmonella enterica subsp. enterica serovar Paratyphi A; details: Salmonella enterica; method in brief: as §4

Molecule `COc1ccc(-c2nn(-c3ccccc3)cc2Cn2cc(CO)nn2)cc1` has an MIC of 62.5 µg/mL (≈ 173 µM).

test system: Salmonella paratyphi; assay: Antimicrobial activity against Salmonella paratyphi incubated for 12 to 16 hrs followed by plating in nutrient agar by tube dilution method; format: functional, Salmonella enterica subsp. enterica serovar Paratyphi A; details: Salmonella enterica; method in brief: as §5

Work on `COc1ccc(-c2nn(-c3ccccc3)cc2Cn2cc(CO)nn2)cc1` yielded an MBC of 62.5 µg/mL (≈ 173 µM).

test system: not listed separately; assay: Anti-inflammatory activity at 50 ug/ml using bovine serum albumin and egg albumin proteins incubated at 37 degC for 20 mins and then heated to 95 degC for 20 mins by UV-visible Spectrophotometry based protein denaturation method; format: functional; details: not given
Method in brief: (§6)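 Albumin (bovine serum or egg) at 1% in 50 mM sodium phosphate buffer pH 6.4. Mixture is 0.1 ml test sample (1 mg/ml) plus 0.2 ml albumin, made to 5 ml with buffer. Held 37 °C for 20 min, then 95 °C for 20 min. Cooled to room temperature, turbidity read at 660 nm. % inhibition = (Abs control − Abs sample)/Abs control × 100. Triplicate, averaged.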

Compared with `OCc1cn(Cc2cn(-c3ccccc3)nc2-c2ccc(Cl)cc2)nn1`, `COc1ccc(-c2nn(-c3ccccc3)cc2Cn2cc(CO)nn2)cc1` is higher in inhibition: 49.1% for the first, 69% for the second.

Going from `OCc1cn(Cc2cn(-c3ccccc3)nc2-c2ccccc2)nn1` to `Cc1ccc(-n2cc(Cn3cc(CO)nn3)c(-c3ccccc3)n2)cc1C`, the inhibition rises from 10.3% to 46.5%.

In the case of `COc1ccc(-c2nn(-c3ccccc3)cc2CO)cc1`, the inhibition is reported as 15.5%.

test system: not listed separately; assay: Anti-inflammatory activity at 100 ug/ml using bovine serum albumin and egg albumin proteins incubated at 37 degC for 20 mins and then heated to 95 degC for 20 mins by UV-visible Spectrophotometry based protein denaturation method; format: functional; details: not given; method in brief: as §6

Going from `OCc1cn(Cc2cn(-c3ccccc3)nc2-c2ccc(Cl)cc2)nn1` to `COc1ccc(-c2nn(-c3ccccc3)cc2Cn2cc(CO)nn2)cc1`, the inhibition rises from 73.3% to 86.2%.

Going from `OCc1cn(Cc2cn(-c3ccccc3)nc2-c2ccccc2)nn1` to `Cc1ccc(-n2cc(Cn3cc(CO)nn3)c(-c3ccccc3)n2)cc1C`, the inhibition rises from 38.8% to 77.6%.

Molecule `COc1ccc(-c2nn(-c3ccccc3)cc2CO)cc1` has an inhibition of 47.4%.

test system: not listed separately; assay: Anti-inflammatory activity using bovine serum albumin and egg albumin proteins incubated at 37 degC for 20 mins and then heated to 95 degC for 20 mins by UV-visible Spectrophotometry based protein denaturation method; format: functional; details: not given; method in brief: as §6

`OCc1cn(Cc2cn(-c3ccccc3)nc2-c2ccc(Cl)cc2)nn1` and `COc1ccc(-c2nn(-c3ccccc3)cc2Cn2cc(CO)nn2)cc1` are within 1.5-fold of each other in IC50: 68.24 µg/mL (≈ 187 µM) for the first, 58 µg/mL (≈ 160 µM) for the second.

Compared with `OCc1cn(Cc2cn(-c3ccccc3)nc2-c2ccccc2)nn1`, `Cc1ccc(-n2cc(Cn3cc(CO)nn3)c(-c3ccccc3)n2)cc1C` is 2-fold lower in IC50: 128.89 µg/mL (≈ 389 µM) for the first, 64.44 µg/mL (≈ 179 µM) for the second.

`COc1ccc(-c2nn(-c3ccccc3)cc2CO)cc1` gave an IC50 of 105.45 µg/mL (≈ 376 µM).

test system: U-937; assay: Anti-inflammatory activity in human U937 cells assessed as inhibition of LPS-induced TNFalpha production pre-incubated for 1 hr before LPS stimulation for 24 hrs by ELISA method; format: functional, cell-based; details: not given; method in brief: as §1

Compared with `OCc1cn(Cc2cn(-c3ccccc3)nc2-c2ccc(Cl)cc2)nn1`, `COc1ccc(-c2nn(-c3ccccc3)cc2Cn2cc(CO)nn2)cc1` is 1.8-fold lower in IC50: 30.9 µM for the first, 17.2 µM for the second.

First: OCc1cn(Cc2cn(-c3ccccc3)nc2-c2ccccc2)nn1
Second: Cc1ccc(-n2cc(Cn3cc(CO)nn3)c(-c3ccccc3)n2)cc1C
The IC50 of the first is 2.1-fold higher: 35.7 µM for the first, 17.4 µM for the second. The second is the more potent here.

Work on `COc1ccc(-c2nn(-c3ccccc3)cc2CO)cc1` yielded an IC50 of 35.5 µM.

test system: U-937; assay: Anti-inflammatory activity in human U937 cells assessed as inhibition of LPS-induced IL6 production at 10 uM pre-incubated for 1 hr before LPS stimulation for 24 hrs by ELISA method; format: functional; details: not given; method in brief: as §1

Going from `OCc1cn(Cc2cn(-c3ccccc3)nc2-c2ccc(Cl)cc2)nn1` to `COc1ccc(-c2nn(-c3ccccc3)cc2Cn2cc(CO)nn2)cc1`, the inhibition at 10 µM falls from 76.9% to 46.7%.

Going from `OCc1cn(Cc2cn(-c3ccccc3)nc2-c2ccccc2)nn1` to `Cc1ccc(-n2cc(Cn3cc(CO)nn3)c(-c3ccccc3)n2)cc1C`, the inhibition at 10 µM rises from 53% to 87%.

With `COc1ccc(-c2nn(-c3ccccc3)cc2CO)cc1` the inhibition at 10 µM was 68.5%.

test system: U-937; assay: Anti-inflammatory activity in human U937 cells assessed as inhibition of LPS-induced IL6 production pre-incubated for 1 hr before LPS stimulation for 24 hrs by ELISA method; format: functional, cell-based; details: not given; method in brief: as §1

First: OCc1cn(Cc2cn(-c3ccccc3)nc2-c2ccc(Cl)cc2)nn1
Second: COc1ccc(-c2nn(-c3ccccc3)cc2Cn2cc(CO)nn2)cc1
The IC50 of the first is 1.5-fold lower: 6.23 µM for the first, 9.5 µM for the second.

`OCc1cn(Cc2cn(-c3ccccc3)nc2-c2ccccc2)nn1` and `Cc1ccc(-n2cc(Cn3cc(CO)nn3)c(-c3ccccc3)n2)cc1C` are within 1.5-fold of each other in IC50: 8.12 µM for the first, 7.72 µM for the second.

In the case of `COc1ccc(-c2nn(-c3ccccc3)cc2CO)cc1`, the IC50 is reported as 8.24 µM.

test system: Mus musculus; assay: Anti-inflammatory activity in Balb/c mouse assessed as reduction in LPS-induced serum TNFalpha production at 100 mg/kg, ig dosed for 3 consecutive days before LPS challenge and measured 6 hrs post LPS injection by ELISA method; format: functional, organism-based; details: not given
Method in brief: (§7)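 Male Balb/c mice (20–25 g), 8 per group. Test compound at 100 mg/kg suspended in 2% gum acacia (10 ml/kg), given orally (intragastric) for 3 consecutive days. On day 3, LPS (10 mg/kg) given ip 1 h after the oral dose. Serum taken from retro-orbital blood 6 h after LPS; TNF-α and IL-6 measured by ELISA. Mean ± S.E.M.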

With `Cc1ccc(-n2cc(Cn3cc(CO)nn3)c(-c3ccccc3)n2)cc1C` the inhibition was “Active”.

test system: Mus musculus; assay: Anti-inflammatory activity in Balb/c mouse assessed as reduction in LPS-induced serum IL6 production at 100 mg/kg, ig dosed for 3 consecutive days before LPS challenge and measured 6 hrs post LPS injection by ELISA method; format: functional, organism-based; details: not given; method in brief: as §7

For `Cc1ccc(-n2cc(Cn3cc(CO)nn3)c(-c3ccccc3)n2)cc1C`, the inhibition was “inactive”.
